What was measured:
[1] = test system: Mouse bone marrow-derived dendritic cells (BMDCs); experiment: BMDC activation; type: cell-based; conditions: 6 h incubation + 18 h fresh medium, flow cytometry
Method in brief: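 Immature mouse bone marrow-derived DCs plated at 2 × 10^6 cells per well and held overnight. Cells exposed for 6 h to free adjuvant, free photosensitizer or adjuvant/photosensitizer-loaded mesoporous silica nanoparticles. Medium then replaced and incubation continued for 18 h. Cells harvested, stained with fluorophore-labelled anti-CD40, anti-CD80 and anti-CD86, and analysed by flow cytometry, gating live intact cells only.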

[2] = UV-vis absorption / aqueous solubility of Ce6; type: physicochemical; conditions: Ce6 diluted in PBS; ~660 nm absorption peak absent
[3] = test system: Mouse bone marrow-derived dendritic cells (BMDCs); experiment: BMDC cytokine secretion; type: cell-based; conditions: 6 h incubation + 18 h fresh medium, ELISA
Method in brief: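 Immature mouse bone marrow-derived DCs plated at 2 × 10^6 cells per well and held overnight. Cells exposed for 6 h to free adjuvant, free photosensitizer or loaded mesoporous silica nanoparticles. Medium exchanged for fresh medium and incubation continued for 18 h. Culture medium then collected and IL-12p70 and TNF-α measured with ELISA kits.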

| aqueous solubility [2] | Compound | DC maturation (expression levels of CD40, CD80, CD86) [1] | secretion of IL-12p70 and TNF-α [3] |
| --- | --- | --- | --- |
| poor aqueous solubility | C=Cc1c(C)c2cc3nc(c(CC(=O)O)c4[nH]c(cc5nc(cc1[nH]2)C(C)=C5CC)c(C)c4C(=O)O)[C@@H](CCC(=O)O)[C@@H]3C [Ce6, chlorin e6] | no obvious signs of DC maturation | did not secrete any detectable levels |
|  | CSSASMTNMELM [Adpgk] | no obvious signs of DC maturation | did not secrete any detectable levels |

Source: PMC6832743 (ACS nano, 2019)
